For 18 molecules, inhibition, Ki and Kb results are on record in ChEMBL document CHEMBL1649418, “Pyrimidine derivatives as potent and selective A3 adenosine receptor antagonists” (J Med Chem, 2011).

Assay [1] concerns the target T1, Adenosine receptor A2b (Homo sapiens) (UniProt P29275).
T1 sequence (whole entry): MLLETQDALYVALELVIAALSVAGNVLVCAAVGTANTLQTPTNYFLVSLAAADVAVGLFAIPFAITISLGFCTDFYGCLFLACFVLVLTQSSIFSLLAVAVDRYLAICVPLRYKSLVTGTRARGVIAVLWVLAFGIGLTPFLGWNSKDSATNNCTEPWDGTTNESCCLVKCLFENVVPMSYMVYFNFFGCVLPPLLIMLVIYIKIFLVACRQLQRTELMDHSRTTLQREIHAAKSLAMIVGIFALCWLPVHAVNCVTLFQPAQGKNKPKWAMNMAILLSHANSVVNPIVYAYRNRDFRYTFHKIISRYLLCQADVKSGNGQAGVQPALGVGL
Put plainly: Displacement of [3H]DPCPX from human adenosine A2B receptor expressed in HEK293 cells at 1 uM by liquid scintillation counting. Format: cell-based. In general terms: Loss of bound radioactivity is the signal in a displacement assay; it reports binding, not function.

Assay [2] addresses T2, Adenosine receptor A2a (Homo sapiens, UniProt P29274). Description: Displacement of [3H][…] from human adenosine A2A receptor expressed in human HeLa cells at 1 uM by liquid scintillation counting. The format is cell-based.
Assay [3] addresses T3, Adenosine receptor A3 (Homo sapiens) (UniProt P0DMS8).
T3 sequence (whole entry): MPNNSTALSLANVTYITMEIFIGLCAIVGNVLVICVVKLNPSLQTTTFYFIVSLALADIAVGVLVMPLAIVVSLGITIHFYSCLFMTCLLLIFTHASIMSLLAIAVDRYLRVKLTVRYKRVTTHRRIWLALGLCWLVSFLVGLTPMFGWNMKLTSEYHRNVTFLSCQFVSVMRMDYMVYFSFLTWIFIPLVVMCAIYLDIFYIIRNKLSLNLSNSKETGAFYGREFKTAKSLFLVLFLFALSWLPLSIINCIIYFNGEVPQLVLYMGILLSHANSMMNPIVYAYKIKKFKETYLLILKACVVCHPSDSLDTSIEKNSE
Put plainly: Displacement of [3H]NECA from human adenosine A3 receptor expressed in human HeLa cells at 1 uM by liquid scintillation counting. Format: cell-based.

In assay [4] the target is T4, Adenosine receptor A1 (Homo sapiens) (UniProt P30542).
T4 sequence (whole entry): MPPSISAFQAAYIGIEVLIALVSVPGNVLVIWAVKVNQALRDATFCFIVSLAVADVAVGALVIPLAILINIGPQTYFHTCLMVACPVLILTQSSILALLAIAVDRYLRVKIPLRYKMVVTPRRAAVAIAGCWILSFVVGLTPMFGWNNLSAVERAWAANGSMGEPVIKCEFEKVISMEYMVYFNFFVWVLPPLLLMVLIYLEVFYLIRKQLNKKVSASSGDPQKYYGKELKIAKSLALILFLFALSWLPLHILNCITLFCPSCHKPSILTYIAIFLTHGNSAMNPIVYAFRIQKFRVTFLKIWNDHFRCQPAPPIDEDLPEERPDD
Put plainly: Displacement of [3H]DPCPX from human adenosine A1 receptor expressed in CHO cells at 0.1 uM by liquid scintillation counting. The format is cell-based. Summed up: (§1)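 Transfected CHO cell membranes (15 μg) were incubated with [3H]DPCPX at 25 °C for 60 min, with six test concentrations from 0.1 nM to 1 μM. Nonspecific binding was defined with 10 μM R-PIA. Filters were washed four times with ice-cold buffer before scintillation counting. Ki (Cheng–Prusoff) is mean ± SEM, n=3; % displacement at 0.1 μM is n=2.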

For a further assay, the target named is T5, Adenosine receptor A3 (Homo sapiens, UniProt P0DMS8).
T5 sequence (P0DMS8 whole entry): T3 sequence (whole entry)
Description: Displacement of [3H]NECA from human adenosine A3 receptor expressed in human HeLa cells by liquid scintillation counting. The settings on record: read-out: Ki. Format: cell-based. In outline: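 HeLa membranes (90 μg) carrying hA3AR were incubated with [3H]NECA (30 nM) at 25 °C for 180 min, with six concentrations from 0.1 nM to 1 μM. Nonspecific binding was defined with 100 μM R-PIA. Filters were washed six times and counted by scintillation.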

The target in assay [5] is T2, Adenosine receptor A2a. Description: Displacement of [3H][…] from human adenosine A2A receptor expressed in human HeLa cells at 0.1 uM by liquid scintillation counting. The format is cell-based. Summed up:
(§2)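 Nonspecific binding was defined with 50 μM NECA. Filters were washed four times with ice-cold buffer, then counted by scintillation. Ki (Cheng–Prusoff) is mean ± SEM, n=3; % displacement at 0.1 μM is n=2.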

In assay [6] the target is T3, Adenosine receptor A3 (Homo sapiens). Description: Antagonist activity at human adenosine A3 receptor expressed in human HeLa cells assessed as inhibition of forskolin-stimulated cAMP production by enzyme immunoassay. The format is functional, cell-based. In outline: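 Intact cells expressing hA3AR were stimulated with 10 μM forskolin, and receptor activation was induced with 0.1 μM NECA. Antagonist concentration-response curves were run against the NECA-induced cAMP decrease, with cAMP measured by enzyme immunoassay. K_B was derived from IC50, agonist concentration, agonist EC50 and curve slope. Data are mean ± SEM of two separate experiments.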
(cAMP levels reflect the balance of adenylyl cyclase and phosphodiesterase activity.)

Assay [7] concerns the target T1, Adenosine receptor A2b (Homo sapiens). Description: Displacement of [3H]DPCPX from human adenosine A2B receptor expressed in HEK293 cells at 0.1 uM by liquid scintillation counting. The format is cell-based. Summed up: (§3)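 HEK-293 membranes (18 μg) were incubated with [3H]DPCPX (35 nM) at 25 °C for 30 min, with six concentrations from 0.1 nM to 1 μM. Nonspecific binding was defined with 400 μM NECA. Filters were washed six times with ice-cold buffer and counted by scintillation. Ki (Cheng–Prusoff) is mean ± SEM, n=3; % displacement at 0.1 μM is n=2.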

Assay [8] deals with T2, Adenosine receptor A2a. Description: Displacement of [3H][…] from human adenosine A2A receptor expressed in human HeLa cells by liquid scintillation counting. The format is cell-based. In outline:
as §2

A further assay deals with T6, Adenosine receptor A1 (Homo sapiens, UniProt P30542).
T6 sequence (P30542 whole entry): T4 sequence (whole entry)
Put plainly: Displacement of [3H]DPCPX from human adenosine A1 receptor expressed in CHO cells by liquid scintillation counting. The format is cell-based. In outline:
as §1

A further assay has as its target T7, Adenosine receptor A2b (Homo sapiens, UniProt P29275).
T7 sequence (P29275 whole entry): T1 sequence (whole entry)
Put plainly: Displacement of [3H]DPCPX from human adenosine A2B receptor expressed in HEK293 cells by liquid scintillation counting. The format is cell-based. In outline: as §3

Assay [9] addresses T3, Adenosine receptor A3 (Homo sapiens). Description: Displacement of [3H]NECA from human adenosine A3 receptor expressed in human HeLa cells at 0.1 uM by liquid scintillation counting. Format: cell-based. Summed up:
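HeLa membranes (90 μg) carrying hA3AR were incubated with [3H]NECA (30 nM) at 25 °C for 180 min, with six concentrations from 0.1 nM to 1 μM. Nonspecific binding was defined with 100 μM R-PIA. Filters were washed six times and counted by scintillation. Ki (Cheng–Prusoff) is mean ± SEM, n=3; % displacement at 0.1 μM is n=2.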

T2 sequence (P29274 whole entry): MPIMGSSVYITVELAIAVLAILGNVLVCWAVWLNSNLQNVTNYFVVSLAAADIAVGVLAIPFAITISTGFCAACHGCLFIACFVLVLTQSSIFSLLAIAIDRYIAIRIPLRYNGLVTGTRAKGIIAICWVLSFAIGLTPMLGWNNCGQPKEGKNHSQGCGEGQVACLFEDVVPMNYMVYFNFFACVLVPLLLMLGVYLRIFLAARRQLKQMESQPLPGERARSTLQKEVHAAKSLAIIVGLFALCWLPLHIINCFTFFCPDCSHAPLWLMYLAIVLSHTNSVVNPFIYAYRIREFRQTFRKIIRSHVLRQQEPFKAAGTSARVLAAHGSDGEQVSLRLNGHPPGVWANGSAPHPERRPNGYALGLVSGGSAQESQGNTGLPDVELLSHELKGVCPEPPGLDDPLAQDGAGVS

Broadly, the inhibition is the share of the control response that was lost under treatment. A higher inhibition goes with a strong effect. As to `CC(C)(C)CC(=O)Nc1cc(-c2ccccc2)nc(-c2ccccc2)n1`, the inhibition in assay [1] amounted to 4%; at Adenosine receptor A2a [2], 32%; in [3], 39%.
The term Ki denotes the equilibrium dissociation constant of an inhibitor or competing ligand from its target. A word on the Kb: it is the affinity of an antagonist, worked out from how it opposes an agonist. Regarding `COc1ccc(-c2cc(NC(C)=O)nc(-c3ccc(OC)cc3OC)n2)c(OC)c1`, the inhibition in [4] was 1%; at Adenosine receptor A2a [5] it was 6%; in [7], 2%. In addition, the inhibition constant Ki at Adenosine receptor A3 stood at 5.4 nM. In addition, in [6], the Kb stood at 3.85 nM.
The like results for `CCC(=O)Nc1cc(-c2ccc(OC)cc2)nc(-c2ccc(OC)cc2)n1` were, in that order, 8%, 1%, 3%, 3.6 nM and 1.4 nM.
For `CCCC(=O)Nc1cc(-c2ccc(OC)cc2)nc(-c2ccc(OC)cc2)n1` the same measures were 8%, 4%, 1%, 11 nM and 1.57 nM.
Consider `CCC(=O)Nc1nc(-c2ccc(SC)cc2)cc(-c2ccc(SC)cc2)n1`, for which the Ki at Adenosine receptor A2a [8] stood at 183 nM; on Adenosine receptor A3 it was 4430 nM; on Adenosine receptor A1 it was 505 nM; at Adenosine receptor A2b, 374 nM.
For `CCC(=O)Nc1cc(-c2ccco2)nc(-c2ccco2)n1` the same measures were 6.4 nM, 6.2 nM, 15.5 nM and 20.5 nM.
`O=C(Nc1nc(-c2ccccc2)cc(-c2ccccc2)n1)C1CCCC1` showed an inhibition in assay [1] of 52%. For the same molecule, the Ki stood at 196 nM on Adenosine receptor A2a [8], 170 nM on Adenosine receptor A3 and 2.14 nM on Adenosine receptor A1.
As to `CCC(=O)Nc1cc(-c2ccoc2)nc(-c2ccoc2)n1`, the Ki is 82.8 nM on Adenosine receptor A2a [8], 12.6 nM on Adenosine receptor A3, 132 nM at Adenosine receptor A1 and 49 nM on Adenosine receptor A2b.
`CCC(=O)Nc1cc(-c2ccc3c(c2)OCO3)nc(-c2ccc3c(c2)OCO3)n1`: the Ki on Adenosine receptor A2a [8] was 2540 nM; at Adenosine receptor A3 it was 14.5 nM; on Adenosine receptor A1, 5.28 nM; on Adenosine receptor A2b it was 1670 nM.
The like results for `CCC(=O)Nc1cc(-c2ccccc2)nc(-c2ccccc2)n1` were, in that order, 84.5 nM, 45.5 nM, 22.3 nM and 76.6 nM.
For `CCC(=O)Nc1nc(-c2ccsc2)cc(-c2ccsc2)n1` the same measures were 1890 nM, 1280 nM, 367 nM and 3250 nM.
Consider `CCCC(=O)Nc1nc(-c2ccccc2)cc(-c2ccccc2)n1`, for which the inhibition in [9] is 17%; in assay [1], 54%; on Adenosine receptor A2a [2], 7%; at Adenosine receptor A2a [5], 3%; in [3], 38%; in [7], 14%.
Turning to `CC(C)C(=O)Nc1nc(-c2ccccc2)cc(-c2ccccc2)n1`, the figures for the inhibition (in assay [1]; at Adenosine receptor A2a [2]; in [3]) were 79%, 44% and 45%, respectively.
For the molecule `CCC(=O)Nc1nc(-c2ccccc2)cc(-c2ccccc2)n1`, the inhibition constant (Ki) was determined as 554 nM at Adenosine receptor A2a [8], 531 nM at Adenosine receptor A3, 31.3 nM on Adenosine receptor A1 and 42.5 nM at Adenosine receptor A2b.
Regarding `CCC(=O)Nc1cc(-c2ccc(Cl)cc2)nc(-c2ccc(Cl)cc2)n1`, the inhibition was found to be 16% in assay [4], 20% at Adenosine receptor A2a [5] and 3% in assay [7]. On Adenosine receptor A3, the Ki turned out to be 25.3 nM. Further, the Kb in [6] is 3.88 nM.
On to `CC(=O)Nc1cc(-c2ccc(C)cc2)nc(-c2ccc(C)cc2)n1`, for which the inhibition was determined as 2% in [4], 8% on Adenosine receptor A2a [5] and 2% in assay [7]. Besides, the Ki at Adenosine receptor A3 stood at 4.4 nM. Also, in [6], the Kb stood at 3.56 nM.
`CC(=O)Nc1cc(-c2ccco2)nc(-c2ccco2)n1`: the inhibition constant Ki on Adenosine receptor A2a [8] was 8.1 nM; at Adenosine receptor A3 it was 3 nM; on Adenosine receptor A1, 40.7 nM; on Adenosine receptor A2b, 12 nM.
The like results for `CCC(=O)Nc1nc(-c2ccccc2F)cc(-c2ccccc2F)n1` were, in that order, 424 nM, 279 nM, 48.2 nM and 307 nM.
